Not all results are given here.
PGC1a acetyl up = compounds raising PGC1a acetylation signal, primary screen, PGC1a modulator project, cell-based, U2OS, AlphaScreen, signal-increasing mode | overnight | activation, % at 15.6 µM | actives 0.21% (n = 350,000) | AID 651723, 2012;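 active = every replicate reaching activation of at least 50%, whatever the mean replicate activation; inconclusive = replicates that disagree or another doubt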;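 also: hits raise the AlphaScreen acetylation signal above neutral controls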
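detection = AlphaScreen lysate read | assay system = U2OS cells expressing flag-PGC1a plus GCN5 | input = 7000 cells/well | dosing = one concentration | times = compound overnight at 37 °C, each detection step 1 h RT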
G6PC hep suppr = suppressors of forskolin-stimulated G6PC mRNA, dose response, PGC-1a acetylation activator project, cell-based, hepatocytes, RT-qPCR, cherry-picked samples | G6PC suppression (normalized activity, % of positive control; higher = more suppression), % at 26 µM | 240 tested, under 10 active | AID 743463, 2014 | primary mouse hepatocytes | shares compounds with PGC1a acetyl up;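 active = dose curves showing G6PC suppression whose half-maximal dose is at most twice the top valid dose; inconclusive = flat curves with moderate negative activity, or unreliable fits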;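 also: G6PC expression relative to GAPDH housekeeping gene as delta delta Ct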
PCK1 hep suppr = suppression of PCK1 mRNA in primary hepatocytes, dose response, PGC-1a acetylation activator project, cell-based, primary mouse hepatocytes, RT-qPCR, cherry-pick. shares compounds with PGC1a acetyl up. forskolin-stimulated. PCK1 expression decrease, unspecified at 26 µM. 230 tested, under 10 active. AID 743465, 2014;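 active = compounds lowering PCK1 expression whose fitted half-maximal concentration is at most twice the top tested dose; inconclusive = flat fit with moderate opposite-direction effect, or poor fit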;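 also: higher delta delta Ct means lower PCK1 expression so positive values indicate hits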
Hep PGC-1a down = suppression of PGC-1a mRNA in primary hepatocytes, dose response, PGC-1a acetylation activator project, cell-based, primary mouse hepatocytes, RT-qPCR, cherry-pick | shares compounds with PGC1a acetyl up | PGC-1a mRNA qPCR, forskolin; top dose 26 µM | max activity (PGC-1a expression decrease), % | 240 tested, under 10 active;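 active = compound lowering PGC-1a expression with fitted half-maximal concentration at most twice its top tested dose; inconclusive = flat curve with moderate opposite-direction effect, or poor fit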
Hits are given with their value; i = inactive; ? = inconclusive; nt = not tested or not shown.

SMILES	PGC1a acetyl up	PCK1 hep suppr	Hep PGC-1a down	others
C[C@@H]1CN([C@@H](C)CO)C(=O)Cc2cc(NC(=O)Cc3ccccc3)ccc2O[C@H]1CN(C)C(=O)Nc1ccccc1	i	i	i	G6PC hep suppr=i
Cc1c(OCc2ccc(C(=O)O)cc2)ccc2c(-c3ccccc3)cc(=O)oc12	i	i	i	G6PC hep suppr=i
COc1cc(/C=N/NC(=O)c2ccncc2)ccc1OC(C)=O	i	nt	nt
O=c1oc(-c2ccccc2)nc2sc3c(c12)CCC3	i	nt	nt
COc1ccc(OC)c(NC(=O)CSc2nnc(-c3cccnc3)s2)c1	85	i	i	G6PC hep suppr=i
Cc1ccc(Nc2nnc(C)c3ccccc23)c(C)c1	?	i	i	G6PC hep suppr=i
Cc1noc(C)c1S(=O)(=O)N1CCCC(C(=O)NCC2CCCO2)C1 (stereo unspecified)	i	nt	nt
CCCCn1c(SCC(=O)NCc2ccc3c(c2)OCO3)nnc1C(CC)N(C)C (stereo unspecified)	i	nt	nt
O=C(c1cccc(F)c1)N1CCN(C(=O)c2cc(-c3ccc(Cl)cc3Cl)on2)CC1	i	nt	nt
C[n+]1cccc(CNC(=O)/C=N/O)c1	i	nt	nt
CCn1c(SCC(=O)Nc2ccc(OC)c(OC)c2)nnc1-c1cccs1	i	nt	nt
CCN(CC)c1ccc(C(=C2C=CC(=[N+](CC)CC)C=C2)c2ccc(N(CC)CC)cc2)cc1	i	nt	nt
CO[C@H]1CN(C)C(=O)c2ccc(NS(=O)(=O)c3ccccc3)cc2OC[C@H](C)N(C(=O)NC(C)C)C[C@@H]1C	i	nt	nt
Cc1ccccc1NC(=O)Nc1ccccc1Br	i	nt	nt
O=C(c1ccc(F)cc1)N1CC(=O)N2[C@H](CO)[C@@H](c3ccc(C#CCC4CCCC4)cc3)[C@@H]2C1	i	nt	nt
Cc1cc(C)n(C(=O)c2ccc([N+](=O)[O-])cc2N)n1	i	nt	nt
CSCC[C@H](NC(=O)c1ccc(Br)o1)c1nnc2ccccn12	i	nt	nt
N#Cc1cccc(-c2ccc([C@@H]3[C@@H]4CN(S(=O)(=O)c5ccc(-c6ccccc6)cc5)C[C@H]3N4)cc2)c1	i	nt	nt
O=C(NCc1cccc(Cl)c1)c1ccc(-n2ccnc2)c2ccoc12	52	nt	nt
COc1ccc(Nc2nnc(-c3ccc(C(N)=O)cc3)c3ccccc23)cc1	89	i	i	G6PC hep suppr=i
C[C@@H]1CN([C@H](C)CO)C(=O)c2c(c3ccccc3n2C)-c2ccccc2CO[C@@H]1CN(C)C(=O)Nc1ccc2c(c1)OCO2	?	i	?	G6PC hep suppr=i
COc1ccccc1CNC(=O)C[C@@H]1CC[C@@H]2[C@H](COC[C@H](O)CN2C(=O)Nc2ccc(Cl)cc2)O1	i	nt	nt
COc1ccc(CCNCc2ccc(-c3ccccc3)cc2)cc1OC	i	nt	nt
C(=C\c1ccccc1)/CN1CCN(C(c2ccnc3ccccc23)c2nnnn2C2CCCCC2)CC1 (stereo unspecified)	65	nt	nt
CC(C)C(NC(=O)c1ccc(C(C)(C)C)cc1)C(=O)O (stereo unspecified)	i	nt	nt
SMILES	PGC1a acetyl up	PCK1 hep suppr	Hep PGC-1a down	others
CCCC(=O)C1=C(O)C(C(=O)OC)C(C)(C)CC1=Nc1ccc(OC)cc1 (stereo unspecified)	i	nt	nt
Cc1ccc(NC2=C/C(=N\S(=O)(=O)c3cccs3)c3ccccc3C2=O)c(C)c1	i	nt	nt
C[C@@H]1CN([C@H](C)CO)C(=O)c2c(c3ccccc3n2C)-c2ccccc2CO[C@@H]1CN(C)C(=O)c1ccc(F)cc1	78	i	i	G6PC hep suppr=i
COc1ccc(N(C(=O)c2snc(C(N)=O)c2N)C(C(=O)NC2CCCC2)c2ccco2)c(OC)c1 (stereo unspecified)	?	i	i
CC(=O)n1nc2nc(C)cc(C)c2c1N	i	nt	nt
CC(C)n1c(N2CCN(CC(=O)NCc3cccs3)CC2)nc2ccccc21	nt	i	i	G6PC hep suppr=i
COc1ccc2c(c1)c1nc3ccccc3nc1n2CC(=O)OC(C)C	i	nt	nt
C#CC(=O)N(c1cccc(OC)c1)C(C(=O)NC1CCCC1)c1cccs1 (stereo unspecified)	i	nt	nt
COc1ccc(C(=O)C(CN2CCOCC2)c2ccccc2)cc1F (stereo unspecified)	i	nt	nt
COc1cc2cc(C)c3nnc(SCC(=O)Nc4cc(C)on4)n3c2cc1OC	i	nt	nt
C[C@H]1CN([C@@H](C)CO)C(=O)c2cc(-c3cncnc3)cnc2O[C@@H]1CN(C)C(=O)c1cccc(F)c1	i	nt	nt
COCCn1c(SC(C)C(=O)Nc2ncc(Cl)cc2Cl)nc2ccccc21 (stereo unspecified)	i	nt	nt
Cc1nc2ccc(C(=O)Nc3ccccc3Cl)cc2s1	i	nt	nt
NS(=O)(=O)c1cccc(NC(=O)CSc2ccccn2)c1	i	nt	nt
Cc1cc(N2CCN(C)CC2)ccc1NC(=O)c1c2c(nc3ccccc13)CCN(Cc1ccccc1)C2	i	nt	nt
COc1cccc(NC(=O)c2ccccc2-c2ccccc2C(=O)O)c1	i	nt	nt

Assay outcomes deposited in PubChem BioAssay by Broad Institute.
